Data on eight molecules can be found in ChEMBL document CHEMBL4396890, “Synthesis, Biological Evaluation, Structure-Activity Relationship, and Mechanism of Action Studies of Quinoline-Metronidazole Derivatives Against Experimental Visceral Leishmaniasis” (J Med Chem, 2019).

Activity calls are given as the source filed them. The calls are words filed in the database; no cut-off is given here.

A word on the inhibition: it is the percentage by which the read-out fell short of the control.

For the first assay, the system named is Leishmania donovani. Description: Antileishmanial activity against Leishmania donovani MHOM/IN/80/Dd8 promastigotes harboring luciferase reporter gene at 50 uM after 48 hrs by Steady-Glo luminescence assay relative to control. The class given is functional. The settings on record: MHOM/IN/80/Dd8, 48 h. In a few lines: (§1)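 Luciferase-expressing L. donovani Dd8 promastigotes were grown at 24 °C in M199 with 10% heat-inactivated FBS and G418 20 μg/mL. They were treated at varied concentrations for 24 and 48 h, and inhibition was read as relative luminescence units versus untreated control. IC50 was from dose–response; screening values are mean ± SD of at least three experiments in duplicate.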
(In general: Reporter assays use an easily measured gene product as a stand-in for the process of interest.)
For `Cc1ncc([N+](=O)[O-])n1CCOc1ccc(-c2cc(-c3ccccc3Cl)c3cc(Cl)ccc3n2)cc1`, testing at 50 µM gave an inhibition of 61.7%.

Consider `Cc1ncc([N+](=O)[O-])n1CCOc1ccc(-c2cc(-c3ccccc3)c3ccc(Br)cc3n2)cc1`, for which the inhibition at 50 µM amounted to 63.9%.

Turning to `Cc1ncc([N+](=O)[O-])n1CCOc1cccc(-c2cc(-c3ccccc3)c3cc(Br)ccc3n2)c1`, the inhibition at 50 µM worked out at 60.8%.

`Cc1ncc([N+](=O)[O-])n1CCOc1cccc(-c2cc(-c3ccccc3)c3ccccc3n2)c1` returned an inhibition at 50 µM of 63%.

As for `Cc1ncc([N+](=O)[O-])n1CCOc1ccc(-c2cc(-c3ccccc3F)c3cc(Cl)ccc3n2)cc1`, 50 µM produced 59.1% inhibition.

Molecule `Cc1ncc([N+](=O)[O-])n1CCOc1ccc(-c2cc(-c3ccccc3)c3cc(Cl)ccc3n2)cc1` had an inhibition at 50 µM of 65.8%.

Molecule `Cc1ncc([N+](=O)[O-])n1CCOc1cccc(-c2cc(-c3ccccc3Cl)c3cc(Cl)ccc3n2)c1` displayed an inhibition at 50 µM of 26%.

The test system of the next assay is Leishmania donovani. Nature of the assay: Antileishmanial activity against Leishmania donovani MHOM/IN/80/Dd8 amastigotes harboring luciferase reporter gene infected in mouse J774 cells at 50 uM after 48 hrs by Steady-Glo luminescence assay relative to control. The class given is functional.
Settings: not given
Put shortly: (§2)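 Infection of J774 macrophages with L. donovani Dd8 promastigotes at a 1:8 cell:parasite ratio. Compounds were diluted 2-fold in RPMI over 3.125–100 μM final and applied for 48 h. Amastigote inhibition was read by luciferase (RLU) or by Giemsa count of amastigotes per 100 macrophages. IC50 was from dose–response; n = 3 independent experiments done in replicate.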
In the case of `Cc1ncc([N+](=O)[O-])n1CCOc1cccc(-c2cc(-c3ccccc3Cl)c3cc(Cl)ccc3n2)c1`, the inhibition result was “inactive”.

Still in this assay, the particulars now being: MHOM/IN/80/Dd8, J774, 48 h.
The molecule `Cc1ncc([N+](=O)[O-])n1CCOc1ccc(-c2cc(-c3ccccc3Cl)c3cc(Cl)ccc3n2)cc1` showed an inhibition at 50 µM of 27.2%.

`Cc1ncc([N+](=O)[O-])n1CCOc1ccc(-c2cc(-c3ccccc3)c3ccc(Br)cc3n2)cc1` came in with an inhibition at 50 µM of 60.3%.

`Cc1ncc([N+](=O)[O-])n1CCOc1cccc(-c2cc(-c3ccccc3)c3cc(Br)ccc3n2)c1` showed an inhibition at 50 µM of 65.3%.

As to `Cc1ncc([N+](=O)[O-])n1CCOc1cccc(-c2cc(-c3ccccc3)c3ccccc3n2)c1`, the inhibition at 50 µM stood at 66.4%.

Take `Cc1ncc([N+](=O)[O-])n1CCOc1ccc(-c2cc(-c3ccccc3F)c3cc(Cl)ccc3n2)cc1`: testing at 50 µM gave an inhibition of 63.6%.

For `Cc1ncc([N+](=O)[O-])n1CCOc1ccc(-c2cc(-c3ccccc3)c3cc(Cl)ccc3n2)cc1`, the inhibition at 50 µM is 64.4%.

The test system of the next assay is Leishmania donovani. Description: Antileishmanial activity against Leishmania donovani MHOM/IN/80/Dd8 amastigotes harboring luciferase reporter gene infected in mouse J774 cells at 25 uM after 48 hrs by Steady-Glo luminescence assay relative to control. The class given is functional.
Settings: not given
Put shortly:
as §2
`Cc1ncc([N+](=O)[O-])n1CCOc1cccc(-c2cc(-c3ccccc3Cl)c3cc(Cl)ccc3n2)c1`: the inhibition result was “inactive”.

Still in this assay, the particulars now being: MHOM/IN/80/Dd8, J774, 48 h.
The molecule `Cc1ncc([N+](=O)[O-])n1CCOc1ccc(-c2cc(-c3ccccc3Cl)c3cc(Cl)ccc3n2)cc1` displayed an inhibition at 25 µM of 12.1%.

`Cc1ncc([N+](=O)[O-])n1CCOc1ccc(-c2cc(-c3ccccc3)c3ccc(Br)cc3n2)cc1` registered an inhibition at 25 µM of 33.8%.

Regarding `Cc1ncc([N+](=O)[O-])n1CCOc1cccc(-c2cc(-c3ccccc3)c3cc(Br)ccc3n2)c1`, the inhibition at 25 µM worked out at 29.5%.

The molecule `Cc1ncc([N+](=O)[O-])n1CCOc1cccc(-c2cc(-c3ccccc3)c3ccccc3n2)c1` showed an inhibition at 25 µM of 31.2%.

On to `Cc1ncc([N+](=O)[O-])n1CCOc1ccc(-c2cc(-c3ccccc3F)c3cc(Cl)ccc3n2)cc1`, for which the inhibition at 25 µM worked out at 23.4%.

Take `Cc1ncc([N+](=O)[O-])n1CCOc1ccc(-c2cc(-c3ccccc3)c3cc(Cl)ccc3n2)cc1`: 25 µM produced 34.2% inhibition.

The test system of another assay is Leishmania donovani. Nature of the assay: Induction of mitochondrial potential loss in Leishmania donovani MHOM/IN/80/Dd8 promastigotes assessed as shift in red to green fluorescence at 50 uM by JC1 dye-based flow cytometry (reference value: 7.37%). The class given is functional.
Settings: not given
For `N#CC(C#N)=NNc1cccc(Cl)c1` [CARBONYL CYANIDE M-CHLOROPHENYLHYDRAZONE], the Activity came to 95.49%.

In another assay the test system is Leishmania donovani. Nature of the assay: Antileishmanial activity against Leishmania donovani MHOM/IN/80/Dd8 promastigotes harboring luciferase reporter gene at 25 uM after 48 hrs by Steady-Glo luminescence assay relative to control. The class given is functional. Conditions: MHOM/IN/80/Dd8, 48 h. Put shortly: as §1
In turn, `Cc1ncc([N+](=O)[O-])n1CCOc1ccc(-c2cc(-c3ccccc3Cl)c3cc(Cl)ccc3n2)cc1` showed an inhibition at 25 µM of 38.2%.

For the molecule `Cc1ncc([N+](=O)[O-])n1CCOc1ccc(-c2cc(-c3ccccc3)c3ccc(Br)cc3n2)cc1`, at 25 µM the inhibition was 41.3%.

The molecule `Cc1ncc([N+](=O)[O-])n1CCOc1cccc(-c2cc(-c3ccccc3)c3cc(Br)ccc3n2)c1` registered an inhibition at 25 µM of 30.2%.

Regarding `Cc1ncc([N+](=O)[O-])n1CCOc1cccc(-c2cc(-c3ccccc3)c3ccccc3n2)c1`, the inhibition at 25 µM came to 43%.

Regarding `Cc1ncc([N+](=O)[O-])n1CCOc1ccc(-c2cc(-c3ccccc3F)c3cc(Cl)ccc3n2)cc1`, the inhibition at 25 µM was 34.4%.

In the case of `Cc1ncc([N+](=O)[O-])n1CCOc1ccc(-c2cc(-c3ccccc3)c3cc(Cl)ccc3n2)cc1`, 25 µM produced 45.3% inhibition.

`Cc1ncc([N+](=O)[O-])n1CCOc1cccc(-c2cc(-c3ccccc3Cl)c3cc(Cl)ccc3n2)c1`: at 25 µM the inhibition was 12.3%.
